Measurements as given in ChEMBL document CHEMBL5303300, “EUbOPEN Chemogenomics Library - Multiplex” (2023).
Several values for one entry are separate records, joined by “and”; a condition that tells them apart may be missing. Identical values can stand only once.

Test system: U2OS
Assay: Multiplex assay against U2OS
Type: toxicity, cell-based
Conditions: human, number of replicates 2
Procedure, shortened: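 Live cells carried four stains from seeding: Hoechst33342, BioTracker Green Microtubule Cytoskeleton Dye, MitoTracker Red and Annexin V Alexa Fluor 680. They were imaged on a CQ1 microscope at 37°C and 5% CO2 after compound addition. Using CellPathfinder machine-learning gating, cells were split into Hoechst high-intensity objects or normal cells, normal cells into healthy, pyknosed or fragmented nuclei, and pyknosed cells into mitotic or apoptotic; tubulin, mitochondrial-mass and membrane-permeability phenotypes are per cents of healthy-nucleus cells.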

[1] = 12 h, 1 µM, compound concentration 1 uM
[2] = 12 h, 10 µM, compound concentration 10 uM
[3] = 24 h, 1 µM, compound concentration 1 uM
[4] = 24 h, 10 µM, compound concentration 10 uM
[5] = 48 h, 1 µM, compound concentration 1 uM
[6] = 48 h, 10 µM, compound concentration 10 uM

## Cc1ccc2c(N)c(C(=O)NC3CCc4cc(N5CC6CCC(C5)N6)ccc4C3)sc2n1.O=CO (stereo not drawn)
[1]
  Population Apoptotic (%): 100% and 51%
  Population Fragmented Nuclei (%): 11% and 6%
  Population Healthy Nuclei (%): 70% and 76%
  Population Hoechst High Intensity Objects (%): 0%
  Population Membrane Permeable-Phenotype (%): 16% and 7%
  Population Normal (%): 100%
  Population Pyknosed Nuclei (%): 17% and 16%
  Population Tubulin-Different-Phenotype (%): 19% and 25%
[2]
  Population Apoptotic (%): 36% and 24%
  Population Healthy Nuclei (%): 22% and 29%
  Population Hoechst High Intensity Objects (%): 3% and 12%
  Population Membrane Permeable-Phenotype (%): 16% and 11%
  Population Mitochondria Different-Phenotype (%): 50% and 51%
  Population Mitotic Cells (%): 63% and 75%
  Population Normal (%): 96% and 87%
  Population Pyknosed Nuclei (%): 35% and 56%
  Population Tubulin-Different-Phenotype (%): 50%
[3]
  Population Apoptotic (%): 69% and 75%
  Population Fragmented Nuclei (%): 4% and 5%
  Population Healthy Nuclei (%): 69% and 77%
  Population Hoechst High Intensity Objects (%): 0%
  Population Membrane Permeable-Phenotype (%): 17% and 6%
  Population Mitotic Cells (%): 30% and 24%
  Population Normal (%): 100%
  Population Pyknosed Nuclei (%): 26% and 16%
  Population Tubulin-Different-Phenotype (%): 26% and 23%
[4]
  Population Apoptotic (%): 56%
  Population Healthy Nuclei (%): 19% and 22%
  Population Hoechst High Intensity Objects (%): 8% and 11%
  Population Mitochondria Different-Phenotype (%): 75% and 69%
  Population Mitotic Cells (%): 43%
  Population Normal (%): 91% and 88%
  Population Pyknosed Nuclei (%): 39% and 64%
  Population Tubulin-Different-Phenotype (%): 50% and 60%
[5]
  Population Apoptotic (%): 80% and 88%
  Population Fragmented Nuclei (%): 7% and 5%
  Population Healthy Nuclei (%): 49% and 66%
  Population Hoechst High Intensity Objects (%): 0%
  Population Membrane Permeable-Phenotype (%): 14% and 19%
  Population Mitochondria Different-Phenotype (%): 25% and 53%
  Population Mitotic Cells (%): 20% and 11%
  Population Normal (%): 100%
  Population Pyknosed Nuclei (%): 43% and 28%
  Population Tubulin-Different-Phenotype (%): 21% and 40%
[6]
  Population Apoptotic (%): 53% and 87%
  Population Healthy Nuclei (%): 31% and 12%
  Population Membrane Permeable-Phenotype (%): 53% and 57%
  Population Mitochondria Different-Phenotype (%): 84%
  Population Normal (%): 95% and 83%
  Population Pyknosed Nuclei (%): 36% and 80%
  Population Tubulin-Different-Phenotype (%): 100% and 73%

## CN(C)CCCNc1ccnc(Nc2cccc(Cl)c2)n1
[1]
  Population Apoptotic (%): 60% and 50%
  Population Fragmented Nuclei (%): 6% and 5%
  Population Healthy Nuclei (%): 84% and 82%
  Population Hoechst High Intensity Objects (%): 0%
  Population Membrane Permeable-Phenotype (%): 0%
  Population Mitochondria Different-Phenotype (%): 0%
  Population Mitotic Cells (%): 39% and 50%
  Population Normal (%): 100%
  Population Pyknosed Nuclei (%): 9% and 11%
  Population Tubulin-Different-Phenotype (%): 70% and 42%
[2]
  Population Apoptotic (%): 50%
  Population Fragmented Nuclei (%): 11% and 17%
  Population Healthy Nuclei (%): 79% and 67%
  Population Hoechst High Intensity Objects (%): 0%
  Population Membrane Permeable-Phenotype (%): 4% and 5%
  Population Mitochondria Different-Phenotype (%): 4% and 5%
  Population Mitotic Cells (%): 50%
  Population Normal (%): 100%
  Population Pyknosed Nuclei (%): 9% and 14%
  Population Tubulin-Different-Phenotype (%): 52% and 42%
[3]
  Population Apoptotic (%): 66% and 82%
  Population Fragmented Nuclei (%): 2% and 4%
  Population Healthy Nuclei (%): 91% and 88%
  Population Hoechst High Intensity Objects (%): 0%
  Population Membrane Permeable-Phenotype (%): 0% and 2%
  Population Mitochondria Different-Phenotype (%): 0% and 1%
  Population Mitotic Cells (%): 33% and 17%
  Population Normal (%): 100%
  Population Pyknosed Nuclei (%): 6% and 7%
  Population Tubulin-Different-Phenotype (%): 51% and 74%
[4]
  Population Apoptotic (%): 38% and 33%
  Population Fragmented Nuclei (%): 14% and 22%
  Population Healthy Nuclei (%): 67% and 54%
  Population Hoechst High Intensity Objects (%): 0%
  Population Membrane Permeable-Phenotype (%): 2% and 6%
  Population Mitochondria Different-Phenotype (%): 6% and 3%
  Population Mitotic Cells (%): 61% and 66%
  Population Normal (%): 100%
  Population Pyknosed Nuclei (%): 18% and 22%
  Population Tubulin-Different-Phenotype (%): 64% and 48%
[5]
  Population Apoptotic (%): 70% and 78%
  Population Fragmented Nuclei (%): 5% and 3%
  Population Healthy Nuclei (%): 81% and 89%
  Population Hoechst High Intensity Objects (%): 0%
  Population Membrane Permeable-Phenotype (%): 0% and 1%
  Population Mitochondria Different-Phenotype (%): 0%
  Population Mitotic Cells (%): 30% and 21%
  Population Normal (%): 100% and 99%
  Population Pyknosed Nuclei (%): 13% and 7%
  Population Tubulin-Different-Phenotype (%): 56% and 80%
[6]
  Population Apoptotic (%): 94% and 73%
  Population Fragmented Nuclei (%): 15% and 14%
  Population Healthy Nuclei (%): 47% and 50%
  Population Hoechst High Intensity Objects (%): 3% and 1%
  Population Membrane Permeable-Phenotype (%): 12% and 5%
  Population Mitochondria Different-Phenotype (%): 4% and 5%
  Population Normal (%): 96% and 98%
  Population Pyknosed Nuclei (%): 37% and 34%
  Population Tubulin-Different-Phenotype (%): 62% and 67%

## CC1=C(C)C(=O)C(C(CCCCCC(=O)O)c2ccccc2)=C(C)C1=O (stereo not drawn) [SERATRODAST]
[1]
  Population Apoptotic (%): 66% and 64%
  Population Fragmented Nuclei (%): 11% and 5%
  Population Healthy Nuclei (%): 80% and 84%
  Population Hoechst High Intensity Objects (%): 0%
  Population Membrane Permeable-Phenotype (%): 3% and 2%
  Population Mitochondria Different-Phenotype (%): 3% and 0%
  Population Mitotic Cells (%): 33% and 36%
  Population Normal (%): 100%
  Population Pyknosed Nuclei (%): 8% and 9%
  Population Tubulin-Different-Phenotype (%): 100% and 92%
[2]
  Population Apoptotic (%): 75% and 37%
  Population Healthy Nuclei (%): 68% and 84%
  Population Hoechst High Intensity Objects (%): 0%
  Population Membrane Permeable-Phenotype (%): 0% and 1%
  Population Mitochondria Different-Phenotype (%): 0%
  Population Mitotic Cells (%): 25% and 62%
  Population Normal (%): 100%
  Population Pyknosed Nuclei (%): 5% and 11%
  Population Tubulin-Different-Phenotype (%): 80% and 94%
[3]
  Population Apoptotic (%): 75% and 54%
  Population Fragmented Nuclei (%): 7% and 2%
  Population Healthy Nuclei (%): 82% and 88%
  Population Hoechst High Intensity Objects (%): 0%
  Population Membrane Permeable-Phenotype (%): 3%
  Population Mitochondria Different-Phenotype (%): 3% and 1%
  Population Mitotic Cells (%): 25% and 45%
  Population Normal (%): 100%
  Population Pyknosed Nuclei (%): 10% and 8%
  Population Tubulin-Different-Phenotype (%): 100% and 92%
[4]
  Population Apoptotic (%): 50% and 66%
  Population Healthy Nuclei (%): 70% and 88%
  Population Hoechst High Intensity Objects (%): 0%
  Population Membrane Permeable-Phenotype (%): 1% and 2%
  Population Mitochondria Different-Phenotype (%): 1% and 0%
  Population Mitotic Cells (%): 50% and 33%
  Population Normal (%): 100%
  Population Pyknosed Nuclei (%): 6%
  Population Tubulin-Different-Phenotype (%): 92%
[5]
  Population Apoptotic (%): 33% and 43%
  Population Fragmented Nuclei (%): 4% and 3%
  Population Healthy Nuclei (%): 89% and 91%
  Population Hoechst High Intensity Objects (%): 0%
  Population Membrane Permeable-Phenotype (%): 0% and 1%
  Population Mitochondria Different-Phenotype (%): 0%
  Population Mitotic Cells (%): 66% and 56%
  Population Normal (%): 100%
  Population Pyknosed Nuclei (%): 5% and 4%
  Population Tubulin-Different-Phenotype (%): 100% and 94%
[6]
  Population Apoptotic (%): 58%
  Population Fragmented Nuclei (%): 12% and 3%
  Population Healthy Nuclei (%): 79% and 90%
  Population Hoechst High Intensity Objects (%): 0%
  Population Membrane Permeable-Phenotype (%): 0% and 2%
  Population Mitochondria Different-Phenotype (%): 0%
  Population Mitotic Cells (%): 41%
  Population Normal (%): 99%
  Population Pyknosed Nuclei (%): 8% and 6%
  Population Tubulin-Different-Phenotype (%): 89% and 95%
